# Screens from PubChem.
# pPAFAH inh – inhibitors of human plasma PAF acetylhydrolase (pPAFAH); Q13093; inhibition, % at 3.39 µM; recombinant pPAFAH, FP-rhodamine probe fluorescence polarization; 330,000 compounds, 1.5% hits;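 active = inhibition above the mean inhibition across the screen plus 3 SD, cut at about 25% in these data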;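 note: inhibitors block binding of the rhodamine activity-based probe so polarization drops; 0% = enzyme with DMSO and 100% = wells lacking pPAFAH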
# ASAP1 GAP inh – inhibitors of human ASAP1 ArfGAP activity. ASAP1-stimulated ARF1 GTP hydrolysis, GDP FP detection. inhibition, % at 16.5 µM. 360,000 compounds, 0.19% hits. AID 624377; in the data active = inhibition above about 25%;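 note: 0% = vehicle with enzyme and substrate and 100% = no enzyme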
# Target sequence (Q9ULH1 325-724 limits assumed): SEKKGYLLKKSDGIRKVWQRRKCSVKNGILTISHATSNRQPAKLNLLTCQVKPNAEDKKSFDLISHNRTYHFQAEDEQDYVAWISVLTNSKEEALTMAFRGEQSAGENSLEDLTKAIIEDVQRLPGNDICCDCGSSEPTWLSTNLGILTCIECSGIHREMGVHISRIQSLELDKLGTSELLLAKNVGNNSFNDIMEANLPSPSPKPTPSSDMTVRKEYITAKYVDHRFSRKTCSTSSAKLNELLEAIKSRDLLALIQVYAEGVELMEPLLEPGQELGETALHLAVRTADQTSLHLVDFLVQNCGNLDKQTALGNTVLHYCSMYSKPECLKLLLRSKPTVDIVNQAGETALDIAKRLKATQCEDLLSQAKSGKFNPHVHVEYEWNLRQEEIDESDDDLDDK
# PAFAH2 FP inh – inhibitors of human PAFAH2 | recombinant PAFAH2, FP-rhodamine activity probe, fluorescence polarization | Q99487 | 340,000 compounds, 0.99% hits | inhibition, % at 3.39 µM;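 active = inhibition above the mean over all tested compounds plus 3 SD, cut at about 30% in these data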;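 note: inhibitors block probe labeling of enzyme so polarization drops; 0% = enzyme with DMSO and 100% = wells lacking PAFAH2 protein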
# PAFAH1B3 inh – PAFAH1B3 (human) inhibition; recombinant PAFAH1B3, FP-rhodamine probe, fluorescence polarization; inhibition, % at 3.39 µM; 340,000 compounds, 0.28% hits;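 active = inhibition above the screen-wide average of all tested compounds plus 3 SD, cut at about 25% in these data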;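 note: 0% = enzyme with DMSO only and 100% = wells lacking PAFAH1B3 protein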
# ARFGAP1 inh – inhibitors of rat ARFGAP1 | Arfgap1-stimulated ARF1 GTP hydrolysis, GDP FP detection | 360,000 compounds, 0.26% hits | inhibition, % at 16.5 µM | AID 651572 | Q62848;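 active = inhibition above a per-plate limit, mean inhibition of low control wells plus 3 SD, cut at about 25% in these data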;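 note: 0% = DMSO wells with enzyme and 100% = wells lacking Arfgap1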
# Target sequence (Q62848 1-136 limits assumed): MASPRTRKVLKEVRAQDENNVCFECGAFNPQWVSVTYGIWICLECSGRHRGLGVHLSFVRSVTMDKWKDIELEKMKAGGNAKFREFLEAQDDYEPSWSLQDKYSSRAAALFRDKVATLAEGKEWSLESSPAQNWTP
#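 Material: truncated rat Arfgap1 GAP domain; Incubation: compound-enzyme preincubation 20 min, reaction 120 min, detection 60 min, 25 °C; Read-out: percent inhibition of Arfgap1-stimulated GTP hydrolysis; Technique: FP, GDP Alexa 633 tracer displaced from anti-GDP antibody, 620/688 nm; Controls: No-Arfgap1 wells (100%) versus DMSO full-reaction wells (0%); Replication: single well per compound.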
# PAFAH1B2 FP inh – inhibitors of human PAFAH1B2. P68402. recombinant PAFAH1B2, FP-rhodamine activity probe, fluorescence polarization. inhibition, % at 3.39 µM. 340,000 compounds, 1.2% hits. AID 492953;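 active = inhibition above the mean of all tested compounds plus 3 SD, cut at about 24% in these data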;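 note: 0% = enzyme with DMSO and 100% = wells lacking PAFAH1B2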
# Numbers without * were called inactive; . = no result given. Sampled rows, rich in hits. Any-hit rate of the full collection: about 2.7%.
SMILES,pPAFAH inh,ASAP1 GAP inh,PAFAH2 FP inh,PAFAH1B3 inh,ARFGAP1 inh,PAFAH1B2 FP inh
Cc1cc(C(=O)N/N=C2\CC(=O)c3ccccc32)c(C)n1-c1ccccc1,31*,-1,5,5,10,6
CSC1=NSC2=NC(=O)/C(=C\c3coc4ccccc4c3=O)C(=N)N12,4,11,26,2,-2,10
CCOC(=O)C1CCN(C(=O)CCN2C(=O)C3C4C=CC(C4)C3C2=O)CC1 (stereo not drawn),29*,3,5,-3,7,-2
N#C/C(=C/c1ccc(O)c(O)c1)C(=O)NCc1ccc(Cl)cc1,30*,-3,35*,12,-7,53*
COc1ccc(OC)c(Nc2nc(NCc3ccco3)c3ccccc3n2)c1,25*,2,-1,13,-3,3
CSc1n[nH]c2nc3c(c(=O)n12)C1(CCCCC1)Cc1ccccc1-3,6,-15,44*,10,-6,91*
N#CCSc1n[nH]c2nc3c(c(=O)n12)C1(CCCCC1)Cc1ccccc1-3,22,-15,38*,6,-7,91*
COC(=O)CC#C[C@H](C)[C@@H](NS(=O)(=O)c1ccc([N+](=O)[O-])cc1)C(C)(C)C,.,10,.,.,4,.
O=C(N[C@H](C(=O)N1CCC[C@H]1C(=O)NCc1ccccc1)c1ccccc1)C1CCCC1,.,-19,.,.,9,.
O=C(NN=C1CCCC1)c1ccc(O)cc1O,3,1,-9,7,2,3
S=c1[nH]nc(-c2cc(-c3ccco3)[nH]n2)n1-c1ccccc1Cl,29*,-6,19,17,18,9
CC(=O)Nc1sc2c(c1C#N)CCC2,-3,-10,5,0,-14,3
CC(C)N(c1cc(=O)nc2ccccn12)C(C)C,.,-10,.,.,-13,.
COc1cc(/C=C/C(=O)OCC(=O)NC(=O)NC(C)C)cc(OC)c1OC,-2,7,0,4,6,3
O=C(NC(CC1=CCCCC1)c1ccc2ccccc2c1)C(F)(F)F (stereo not drawn),.,-2,.,.,-7,.
COC(=O)c1cc(C(=O)c2cccc(Cl)c2Cl)cn1C,25*,7,10,5,0,2
Cc1ccc(CNS(=O)(=O)c2ccc(Br)s2)cc1,12,-4,3,3,1,25*
CCCC(=O)Nc1sc(-c2ccccc2)c(-c2ccccc2)c1C(=O)O,6,-22,5,-1,-15,42*
COc1ccnc(N2CCN(c3ccc(Cl)cc3)CC2)c1C#N,-4,-6,7,5,-2,24*
O=C(Nc1ccc(-c2csc(Nc3ccccc3)n2)cc1)c1cccc(C(F)(F)F)c1,0,16,-6,16,5,5
O=c1[nH]c2ccc(S(=O)(=O)Nc3ccc(Cl)cc3)cc2o1,.,11,6,9,16,54*
O=S(=O)(NCCC1=CCCCC1)c1cccc(S(=O)(=O)N2CCOCC2)c1,30*,5,-3,3,4,10
O=C(O)c1ccc(Nc2nc(-c3ccccc3)cs2)cc1,8,3,14,8,-3,25*
O=C(NCc1cccs1)c1cccc(Nc2nc3ccc(Br)cc3[nH]2)c1,12,-2,11,32*,15,27*
Nc1c(C(=O)NCC2CCCO2)sc2nc3c(c(-c4ccco4)c12)CC/C3=C\c1ccco1 (stereo not drawn),.,16,54*,39*,-4,24*
SMILES,pPAFAH inh,ASAP1 GAP inh,PAFAH2 FP inh,PAFAH1B3 inh,ARFGAP1 inh,PAFAH1B2 FP inh
O=C1N[C@H](Cc2ccccc2)COC(=O)[C@H](Cc2ccc(F)cc2)CC/C=C/C[C@H]1CC(=O)N(CCO)Cc1ccccc1,6,14,4,4,4,3
Cc1ccc(SCC(=O)NCC2CCCO2)cc1 (stereo not drawn),1,10,0,-1,-3,25*
C[C@H]1COc2cccc(N3CCSCC3)c2S(=O)(=O)N1,.,1,.,.,3,.
O=C(Nc1ccncc1)C1(c2ccccc2)CCCC1,-1,-9,3,4,1,27*
CN(C)c1ccc(Cc2cc3c(O)ccc(O)c3cc(Cc3ccc(N(C)C)cc3)c2=O)cc1,.,18,39*,34*,-2,18
Cc1cc(Nc2ccc(Cl)c(C(F)(F)F)c2)cc(=O)n1-c1ccc(Cl)c(C(F)(F)F)c1,.,-12,.,.,8,.
Cc1cccc(C)c1NC(=O)C(c1ccccc1)n1c(=O)c(-c2ccco2)nc2ccccc21 (stereo not drawn),.,5,.,.,1,.
N#Cc1c(NC(=O)CSc2ncccn2)oc(-c2ccccc2)c1-c1ccccc1,32*,-4,1,6,8,12
COc1cc(NC(=O)CSc2ncnc3scc(-c4ccccc4)c23)c(C(=O)O)cc1OC,31*,8,29,9,-9,5
Cc1cc(C)c(S(=O)(=O)/N=C2/C=C(Sc3ncn[nH]3)C(=O)c3ccccc32)cc1C,10,14,47*,49*,-8,72*
COc1ccc(OC)c(NC(=O)/C=C/c2ccc(S(=O)(=O)N3CCOCC3)cc2)c1,.,-10,-1,10,4,0
NC(=O)c1ccc(NC(=O)CCC(=O)c2cccs2)cc1,16,8,6,4,1,-3
C=CC[C@H](CC(=O)N[C@H](CO)Cc1ccccc1)C(=O)N[C@H](COC(=O)[C@@H](CC=C)CC(=O)OC(C)(C)C)Cc1c[nH]c2ccccc12,4,8,8,2,7,3
C=CC[C@H](CC(=O)N(CCO)Cc1ccccc1)C(=O)N[C@H](COC(=O)[C@@H](CC=C)Cc1ccc(F)cc1)Cc1ccccc1,4,-3,-1,3,9,57*
CCN(CC)C(=O)CSc1nnc(CNc2ccc(F)cc2)n1-c1ccccc1,-2,0,3,2,-21,6
CC(C)(C)[C@@H]1COC(=O)[C@H](Cc2ccc(F)cc2)C/C=C\C[C@H](CC(=O)N(CCO)Cc2ccccc2)C(=O)N1,3,2,3,5,-10,30*
c1ccc2cc(-c3cc4ccccn4c3)ccc2c1,28*,-8,15,9,-24,5
CCN(CC(=O)Nc1ccc(OC)cc1)C(=O)c1ccc2c(=O)n3c(nc2c1)CCC3,-3,-8,6,2,4,2
O=[N+]([O-])c1ccc2c(c1)-c1ccccc1C2=NO,.,-4,2,10,-7,6
Cc1[nH]c2c(ccc3cccnc32)c1C,3,-1,3,-8,-3,-5
Cc1ccc(OCC(=O)Nc2ccc([N+](=O)[O-])cc2)cc1,1,16,11,12,13,5
Cc1cc(F)ccc1S(=O)(=O)N1CCCOC1CNC(=O)C(=O)NCCc1ccccc1 (stereo not drawn),11,3,-19,5,5,27*
OC(c1ccccc1)(c1ccccc1)C1CCN(CCCOc2ccc(C(F)(F)F)cc2)CC1,.,3,.,.,7,.
CCCNS(=O)(=O)c1cc2c3c(c1)C(C)C(=O)N3CCC2 (stereo not drawn),2,-1,-8,0,3,-1
O=C(Nc1ccccc1-c1nc2ccccc2[nH]1)c1ccc(S(=O)(=O)N2CCCCC2)cc1,.,5,-50,-32,-5,-23
